Results as given in ChEMBL document CHEMBL3351368, “Biphenyl-4-carboxylic acid [2-(1H-indol-3-yl)-ethyl]-methylamide (CA224), a nonplanar analogue of fascaplysin, inhibits Cdk4 and tubulin polymerization: evaluation of in vitro and in vivo anticancer activity” (J Med Chem, 2014).
Calls of active or inactive are those of the source.

How the values were obtained:
[1] = target: Cyclin-dependent kinase 1/cyclin B1 (Homo sapiens, UniProt P06493); experiment: Binding affinity to human CDK1/cyclinB1; type: protein-complex assay
Sequence of Cyclin-dependent kinase 1/cyclin B1 (P06493 whole entry): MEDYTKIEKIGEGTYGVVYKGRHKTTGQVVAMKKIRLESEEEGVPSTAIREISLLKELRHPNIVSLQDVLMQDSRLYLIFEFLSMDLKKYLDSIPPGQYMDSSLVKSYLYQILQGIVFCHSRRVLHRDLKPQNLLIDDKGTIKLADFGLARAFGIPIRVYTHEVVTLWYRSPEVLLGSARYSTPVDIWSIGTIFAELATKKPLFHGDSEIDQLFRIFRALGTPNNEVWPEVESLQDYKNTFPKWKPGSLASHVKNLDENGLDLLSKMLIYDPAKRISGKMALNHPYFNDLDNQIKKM
Sequence of Cyclin-dependent kinase 1/cyclin B1 (P14635 whole entry, further chain): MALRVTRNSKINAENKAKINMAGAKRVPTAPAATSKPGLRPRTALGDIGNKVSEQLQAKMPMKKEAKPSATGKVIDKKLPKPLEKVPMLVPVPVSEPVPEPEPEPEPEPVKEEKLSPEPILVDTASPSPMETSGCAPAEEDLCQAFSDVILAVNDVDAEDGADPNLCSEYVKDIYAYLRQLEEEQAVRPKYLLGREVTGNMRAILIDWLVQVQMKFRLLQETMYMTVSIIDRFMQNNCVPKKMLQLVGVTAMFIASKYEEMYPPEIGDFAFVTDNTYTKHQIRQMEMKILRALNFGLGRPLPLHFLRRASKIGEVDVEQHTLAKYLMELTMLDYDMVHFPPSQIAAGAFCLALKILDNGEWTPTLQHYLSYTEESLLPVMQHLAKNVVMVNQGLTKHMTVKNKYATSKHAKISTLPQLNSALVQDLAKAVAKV

CDK9/cyclin T1 = CDK9/cyclin T1 (Homo sapiens, UniProt P50750); experiment: Binding affinity to human CDK9/cyclinT1; type: protein-complex assay
Sequence of CDK9/cyclin T1 (O60563 whole entry): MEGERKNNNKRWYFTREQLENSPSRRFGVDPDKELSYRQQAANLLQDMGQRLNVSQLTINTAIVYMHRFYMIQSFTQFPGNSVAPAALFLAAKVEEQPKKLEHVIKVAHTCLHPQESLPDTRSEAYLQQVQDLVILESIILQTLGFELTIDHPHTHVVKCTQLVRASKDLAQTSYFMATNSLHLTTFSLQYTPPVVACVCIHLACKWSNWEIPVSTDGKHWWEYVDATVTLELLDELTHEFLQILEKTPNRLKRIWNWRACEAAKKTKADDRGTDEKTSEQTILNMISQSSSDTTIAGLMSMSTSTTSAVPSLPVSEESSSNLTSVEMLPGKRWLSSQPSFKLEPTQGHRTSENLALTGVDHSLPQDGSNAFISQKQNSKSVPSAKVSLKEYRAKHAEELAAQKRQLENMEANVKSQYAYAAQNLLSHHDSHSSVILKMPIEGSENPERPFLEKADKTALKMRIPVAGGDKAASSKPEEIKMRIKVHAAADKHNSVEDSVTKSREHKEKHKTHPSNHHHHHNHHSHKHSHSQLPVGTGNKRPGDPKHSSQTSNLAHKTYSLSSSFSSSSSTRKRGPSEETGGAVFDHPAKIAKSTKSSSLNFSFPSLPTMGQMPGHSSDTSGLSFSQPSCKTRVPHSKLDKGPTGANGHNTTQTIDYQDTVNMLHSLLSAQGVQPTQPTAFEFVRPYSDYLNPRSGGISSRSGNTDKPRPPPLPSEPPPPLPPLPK
Sequence of CDK9/cyclin T1 (P50750 whole entry): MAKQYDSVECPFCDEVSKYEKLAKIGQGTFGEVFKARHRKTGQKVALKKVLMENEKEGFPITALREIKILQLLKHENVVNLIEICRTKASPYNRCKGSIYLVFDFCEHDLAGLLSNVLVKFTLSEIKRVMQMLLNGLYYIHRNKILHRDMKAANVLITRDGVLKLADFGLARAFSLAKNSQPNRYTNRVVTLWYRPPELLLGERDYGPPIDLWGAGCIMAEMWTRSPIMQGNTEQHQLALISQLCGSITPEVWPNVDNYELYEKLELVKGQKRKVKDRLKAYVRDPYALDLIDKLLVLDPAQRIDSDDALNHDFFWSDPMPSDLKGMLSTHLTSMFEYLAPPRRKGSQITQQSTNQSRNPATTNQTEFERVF

[2] = Growth inhibition of mouse BNL-CL2 cells after 48 hrs by MTT assay; type: functional, cell-based; settings: BNL CL.2, 48 h
Summary of the method: (§1)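 MTT cell proliferation assay. IC50 (µM) was defined as the concentration giving 50% inhibition of cell growth.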

NCI-H358 = experiment: Growth inhibition of p53 null, pRb null human NCI-H358 cells after 48 hrs by MTT assay; type: functional, cell-based; settings: NCI-H358, 48 h; summary of the method: as §1
[3] = Growth inhibition of p53His273 mut, pRb+ human MiaPaCa cells after 48 hrs by MTT assay; type: functional; settings: MIA PaCa-2, 48 h; summary of the method: as §1
[4] = Growth inhibition of mouse BNL-SVA.8 cells after 48 hrs by MTT assay; type: functional; summary of the method: as §1
[5] = Growth inhibition of p53+, pRb+ human NCI-H460 cells after 48 hrs by MTT assay; type: functional, cell-based; settings: NCI-H460, 48 h; summary of the method: as §1
NCI-H1299 = experiment: Growth inhibition of p53 null, pRb+ human NCI-H1299 cells after 48 hrs by MTT assay; type: functional, cell-based; settings: NCI-H1299, 48 h; summary of the method: as §1
[6] = Displacement of ethidium bromide from closed circular plasmid DNA (unknown origin) by fluorescence quenching assay
[7] = Growth inhibition of p53 null, pRb+ human Calu1 cells after 48 hrs by MTT assay; type: functional, cell-based; settings: Calu-1, 48 h; summary of the method: as §1
[8] = target: Cyclin-dependent kinase 4/cyclin D1 (Homo sapiens, UniProt P11802); experiment: Binding affinity to human CDK4/cyclinD1 using GST-pRB152 as substrate by chemiluminescence assay; type: protein-complex assay
Sequence of Cyclin-dependent kinase 4/cyclin D1 (P11802 whole entry): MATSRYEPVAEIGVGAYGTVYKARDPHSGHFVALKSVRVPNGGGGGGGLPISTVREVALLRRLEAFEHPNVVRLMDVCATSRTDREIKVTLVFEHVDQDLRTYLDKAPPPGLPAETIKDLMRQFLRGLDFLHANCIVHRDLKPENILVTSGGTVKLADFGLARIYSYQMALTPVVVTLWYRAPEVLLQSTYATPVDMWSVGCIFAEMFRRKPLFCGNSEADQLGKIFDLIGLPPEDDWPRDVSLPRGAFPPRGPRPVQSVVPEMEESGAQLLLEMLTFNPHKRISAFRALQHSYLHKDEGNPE
Sequence of Cyclin-dependent kinase 4/cyclin D1 (P24385 whole entry, further chain): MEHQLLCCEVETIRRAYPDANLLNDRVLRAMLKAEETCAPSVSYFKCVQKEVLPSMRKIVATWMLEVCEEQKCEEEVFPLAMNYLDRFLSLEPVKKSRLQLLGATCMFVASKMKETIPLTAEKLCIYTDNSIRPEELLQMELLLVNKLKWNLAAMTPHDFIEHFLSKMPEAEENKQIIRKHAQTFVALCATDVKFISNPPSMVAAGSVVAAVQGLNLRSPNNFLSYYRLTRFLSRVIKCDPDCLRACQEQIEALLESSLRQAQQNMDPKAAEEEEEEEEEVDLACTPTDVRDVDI

[9] = target: Cyclin-dependent kinase 2/cyclin E1 (Homo sapiens, UniProt P24941); experiment: Binding affinity to human CDK2/cyclinE; type: protein-complex assay
[10] = Growth inhibition of p53+, pRb+ human LS 174T cells after 48 hrs by MTT assay; type: functional, cell-based; settings: LS174T; summary of the method: as §1
A549 = experiment: Growth inhibition of p53+, pRb+ human A549 cells after 48 hrs by MTT assay; type: functional, cell-based; settings: A549, 48 h; summary of the method: as §1
CDK2/Cyclin A2 = CDK2/Cyclin A2 (Homo sapiens, UniProt P24941); experiment: Binding affinity to human CDK2/cyclinA using GST-pRB152 as substrate by chemiluminescence assay; type: protein-complex assay
[11] = Growth inhibition of p53 null,pRb+ human PC3 cells after 48 hrs by MTT assay; type: functional, cell-based; settings: PC-3, 48 h; summary of the method: as §1

| Structure (SMILES) | IC50 [1] | IC50 (CDK9/cyclin T1) | IC50 [2] | IC50 (NCI-H358) | IC50 [3] | IC50 [4] | IC50 [5] | IC50 (NCI-H1299) | inhibition [6] | IC50 [7] | IC50 [8] | IC50 [9] | IC50 [10] | IC50 (A549) | IC50 (CDK2/Cyclin A2) | IC50 [11] | IC50 [6] |
| --- | --- | --- | --- | --- | --- | --- | --- | --- | --- | --- | --- | --- | --- | --- | --- | --- | --- |
| CN(CCc1c[nH]c2ccccc12)C(=O)c1ccc(Cl)cc1 | > 500 µM | > 1000 µM | 29 µM | 26 µM | 31 µM | 32 µM | 24 µM | 21 µM | inactive |  |  |  |  |  |  |  |  |
| O=C1c2ccccc2-[n+]2ccc3c([nH]c4ccccc43)c21 [FASCAPLYSIN CHLORIDE] | > 250 µM | > 250 µM |  |  |  |  |  |  |  | 1.3 µM | 0.41 µM | > 250 µM | 0.88 µM | 0.69 µM | > 250 µM | 0.92 µM | 5 µM |
| CN(CCc1c[nH]c2ccccc12)C(=O)c1ccc(C(C)(C)C)cc1 | > 500 µM | > 1000 µM | 18 µM | 14 µM | 10.2 µM | 22 µM | 9.8 µM | 11.5 µM | inactive |  |  |  |  |  |  |  |  |
